Test: Displacement of [3H]epibatidine from nAChR in rat cerebral cortex
Type: tissue-based
How it was run: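 Rat cerebral cortex membranes used as receptor source; competition binding against the radioligand [3H]epibatidine. Ki values given as mean ± SEM of three experiments, each run in triplicate.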

Question: Which Ki does the source give for `COCCOCCOCC#Cc1cncc(OC[C@@H]2CCCN2C)c1` here?
Answer: 0.0075 µM

Question: Which Ki does the source give for `COCCOCCOCCOCCOCCOCCOC(=O)N1CC[N+](C)(C)CC1` here?
Answer: 19 µM

Question: Which Ki does the source give for `COCCOCCOCCOCCOCCOC(=O)N1CC[N+](C)(C)CC1` here?
Answer: 38 µM

Question: For `COCCOCCOCCOCC#Cc1cncc(OC[C@@H]2CCCN2C)c1`, which Ki is on record?
Answer: 0.015 µM

Question: For `COCCOCCOCCOCCOCCOCCOC(=O)NCC[N+](C)(C)C`, which Ki is on record?
Answer: 30 µM

Question: For `COCCOCCOC(=O)NCC[N+](C)(C)C`, which Ki is on record?
Answer: 32 µM

Question: For `CN1CCC[C@H]1COc1cncc(C#CCO)c1`, which Ki is on record?
Answer: 0.0031 µM

Question: With `COC(=O)N1CC[N+](C)(C)CC1` as the compound, how does the Ki read?
Answer: 0.67 µM

Question: For `COCCOC(=O)N1CC[N+](C)(C)CC1`, which Ki is on record?
Answer: 3 µM

Question: Which Ki does the source give for `COCCOCC#Cc1cncc(OC[C@@H]2CCCN2C)c1` here?
Answer: 0.015 µM

Question: Which Ki does the source give for `COCCOCCOCCOCCOCCOC(=O)NCC[N+](C)(C)C` here?
Answer: 190 µM

Question: For `CC(=O)N1CC[N+](C)(C)CC1` [ACETYLDIMETHYLPIPERAZINIUM IODIDE], which Ki is on record?
Answer: 3.6 µM

Question: For `COCC#Cc1cncc(OC[C@@H]2CCCN2C)c1`, which Ki is on record?
Answer: 0.0047 µM

Question: For `COCCOC(=O)NCC[N+](C)(C)C`, which Ki is on record?
Answer: 54 µM

Question: Which Ki does the source give for `COC(=O)NCC[N+](C)(C)C` here?
Answer: 14 µM

Question: With `COCCOCCOCCOC(=O)NCC[N+](C)(C)C` as the compound, how does the Ki read?
Answer: 70 µM

Question: Which Ki does the source give for `COCCOCCOCCOCCOCCOCCOCC#Cc1cncc(OC[C@@H]2CCCN2C)c1` here?
Answer: 0.063 µM

Question: Which Ki does the source give for `COCCOCCOCCOCCOCCOCC#Cc1cncc(OC[C@@H]2CCCN2C)c1` here?
Answer: 0.04 µM

Question: With `COCCOCCOCCOCCOC(=O)N1CC[N+](C)(C)CC1` as the compound, how does the Ki read?
Answer: 26 µM

Question: With `COCCOCCOC(=O)N1CC[N+](C)(C)CC1` as the compound, how does the Ki read?
Answer: 8.2 µM

Question: With `COCCOCCOCCOCCOC(=O)NCC[N+](C)(C)C` as the compound, how does the Ki read?
Answer: 150 µM

Question: For `COCCOCCOCCOC(=O)N1CC[N+](C)(C)CC1`, which Ki is on record?
Answer: 48 µM

Question: For `COCCOCCOCCOCCOCC#Cc1cncc(OC[C@@H]2CCCN2C)c1`, which Ki is on record?
Answer: 0.03 µM
